Test results: ChEMBL document CHEMBL4513216, “Probing the Open Global Health Chemical Diversity Library for Multistage-Active Starting Points for Next-Generation Antimalarials” (ACS Infect Dis, 2020)

Test: Toxicity liver stage against HepG2, at 10uM
Type: cell-based
Set-up: test concentration 10 uM, cell line HepG2-A16-CD81EGFP
Details: human, HepG2-A16-CD81EGFP cells; read-out: INHIBITION
Procedure, shortened: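 Uninfected HepG2-A16-CD81EGFP cells, 3 × 10^3 per well, 1536-well, plated on prespotted compound at 10 μM final, parasite-free screening media added to match infected plates; puromycin 10 μM positive, DMSO 0.5% negative; run in parallel with 48 h PbLuc assay at 37 °C, 5% CO2; viability by CellTiter-Glo luminescence, normalized to controls.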
With `CCN(C(=O)c1cccc2c1OCO2)c1ccccc1` the cytotoxicity at 10 µM was 0.944%. With `CCOC(=O)CNC(=O)NCc1cccn1Cc1ccccc1F` the cytotoxicity at 10 µM was -2.24%. `COC1CN(C(=O)NC2CCCC2)CCC(=O)N(C)c2ccccc21` (configuration not stated) gave a cytotoxicity at 10 µM of -9.35%. `Cc1ccc(C(=O)N2CC[C@@]3(O)CCCC[C@H]3C2)cc1` showed a cytotoxicity at 10 µM of -45.1%. Compound `Cn1nnnc1SC1CCc2ccccc2NC1=O` (configuration not stated) has a cytotoxicity at 10 µM of -3.22%. With `Cc1ccsc1C(O)CNC(=O)Cc1ccc(F)cc1` (configuration not stated) the cytotoxicity at 10 µM was 3.15%. `O=C(c1ccccc1F)N1CCN(c2ccc(-n3cccc3)nn2)CC1` gave a cytotoxicity at 10 µM of 53.2%. In the case of `CCN1CC2(CC1=O)CN(C(=O)c1ccsc1)CCN(C(=O)N(C)C)C2` (configuration not stated), the cytotoxicity at 10 µM is reported as 3.01%. For `CC/N=c1\nc(NCC)nc2n1C(O)(Nc1cc(Cl)ccc1Cl)CS2` (configuration not stated), the cytotoxicity at 10 µM was 51.8%. `Cc1cc(C)n(C(=O)c2cn(C)nc2S(=O)(=O)N2CCSCC2)n1` gave a cytotoxicity at 10 µM of -2.64%. `CN1CCC(Cc2cncc(-c3ccccc3C(=O)O)n2)C1` (configuration not stated) gave a cytotoxicity at 10 µM of -7.19%. `O=C(Cn1ccnc1)N1C[C@@H]2CC[C@H](Oc3ccc(Cl)cc3)[C@@H]2C1` gave a cytotoxicity at 10 µM of -3.8%. Work on `Cc1cnccc1CN1CC[C@@](C)(O)[C@H](Oc2cccc(F)c2)C1` yielded a cytotoxicity at 10 µM of 1.52%. Work on `CCCN(CCn1c(=O)oc2ccccc21)CC1CC1` yielded a cytotoxicity at 10 µM of 1.78%. Compound `O=C(Nc1cc(Cl)ccc1N1CCCCC1)c1ccccn1` has a cytotoxicity at 10 µM of -55%. In the case of `Cc1ccc(-n2cc(C)cn2)c(NC(=O)NC2(C)CCOC2)c1` (configuration not stated), the cytotoxicity at 10 µM is reported as -43.2%. Compound `CCS(=O)(=O)CCCN1CCSCC1c1ccc(Cl)cc1` (configuration not stated) has a cytotoxicity at 10 µM of -5.05%. In the case of `CSCCC(NC(N)=O)C(=O)NCc1ccc(-n2cccn2)cc1` (configuration not stated), the cytotoxicity at 10 µM is reported as 18%. Work on `CSCc1cc(F)ccc1CNC(=O)N1CCC(CO)CC1` yielded a cytotoxicity at 10 µM of 1.82%. Compound `O[C@H]1Cc2ccccc2[C@H]1Nc1ncccc1C(F)(F)F` has a cytotoxicity at 10 µM of 5.95%. In the case of `COc1ccc(C2CCCN2C(=O)NCCCn2cccn2)cc1` (configuration not stated), the cytotoxicity at 10 µM is reported as 7.53%. `Cc1cc(C)cc(C(=O)Nc2cccc(CN3CCCC3C(N)=O)c2)c1` (configuration not stated) showed a cytotoxicity at 10 µM of 4.38%. `CCC(CNC(=O)c1ccccc1Br)N1CCc2ccccc2C1` (configuration not stated) showed a cytotoxicity at 10 µM of 16.6%. Compound `CC(C)CCCC(C)NC(=O)c1ccc(OCC(N)=O)cc1` (configuration not stated) has a cytotoxicity at 10 µM of 10.2%. With `OC(CN(Cc1ccccc1)Cc1ccccn1)c1cccs1` (configuration not stated) the cytotoxicity at 10 µM was 0.174%. Work on `Cc1ccc(S(=O)(=O)Nc2ccc(-n3cccc3C(=O)O)c(C)c2)cc1` yielded a cytotoxicity at 10 µM of -3.94%. `Cc1ccccc1CN(C)C(=O)Cn1nc(-c2ccc(F)cc2)oc1=O` showed a cytotoxicity at 10 µM of -19.3%. Work on `CCc1nc(CN2CCCC(N(C)CCc3cccs3)C2)no1` (configuration not stated) yielded a cytotoxicity at 10 µM of 15.5%. For `Cc1cnn(CC(C)NCc2nc(-c3ccccn3)no2)c1` (configuration not stated), the cytotoxicity at 10 µM was 0.234%. For `c1cc(NCc2cscn2)cc(OCCN2CCCCC2)c1`, the cytotoxicity at 10 µM was -20.7%. In the case of `Cn1cc(NC(=O)c2cccc(Cl)c2)c(=O)n(C)c1=O`, the cytotoxicity at 10 µM is reported as -1.86%. Compound `CC(C)(C)n1nc(C2CC2)cc1C(=O)NC1CCN(CC(N)=O)CC1` has a cytotoxicity at 10 µM of -2.06%. In the case of `CCN(c1ccccc1)S(=O)(=O)c1cc(C(=O)O)cc2c1CCC2`, the cytotoxicity at 10 µM is reported as 9.69%. Compound `CCN(CC1CCOC1)C(=O)c1cc(Cl)c2c(c1)OCO2` (configuration not stated) has a cytotoxicity at 10 µM of 8.88%. `CN(Cc1ccncc1)C(=O)NCc1cn(-c2ccccc2)nn1` showed a cytotoxicity at 10 µM of -55.7%. Compound `O=C(NCc1ccccc1OCC1CC1)C1CCOC1` (configuration not stated) has a cytotoxicity at 10 µM of 4.94%. Compound `CC(=O)Nc1ccc(C(=O)N(C)Cc2ccc(F)cc2F)s1` has a cytotoxicity at 10 µM of 6.43%. For `Cc1nnc(CSCc2ccc(OCC(F)(F)F)nc2)o1`, the cytotoxicity at 10 µM was 2.49%. For `Clc1ccc(CNc2cnn(CCN3CCOCC3)c2)cc1Cl`, the cytotoxicity at 10 µM was 3.2%. With `CC(C)[C@@H](CO)Nc1cc(-c2cn[nH]c2)ncn1` the cytotoxicity at 10 µM was -11.3%. `Cn1c(CN2CCC(OCc3cccnc3)CC2)cc2ccccc21` gave a cytotoxicity at 10 µM of -2.65%. With `CCc1ncc(CN2CCOC(Cc3cccc(F)c3)C2)cn1` (configuration not stated) the cytotoxicity at 10 µM was 0.0753%. In the case of `Cc1nc(CCNC(=O)C(N)c2c(C)n[nH]c2C)sc1C` (configuration not stated), the cytotoxicity at 10 µM is reported as 2.08%. In the case of `Cc1nn(C)c(C)c1NC(=O)c1cccc(CN2CC[C@H](O)C2)c1`, the cytotoxicity at 10 µM is reported as 1.08%. Work on `CCC1CN(C(=O)c2csc3nc(-c4ccc(Cl)cc4)cn23)CCN1` (configuration not stated) yielded a cytotoxicity at 10 µM of 1.6%. `CC(C)(O)CCc1cccc(C(=O)NCc2nccs2)c1` gave a cytotoxicity at 10 µM of -50.7%. `O=c1c2cccc(Cl)c2ncn1C1CCNC1` (configuration not stated) gave a cytotoxicity at 10 µM of -41.2%. With `CN(C)c1nc2c(c(N(C)C)n1)CCN(C(=O)CN1CCC(O)CC1)C2` the cytotoxicity at 10 µM was 5.31%. Compound `CN(C)CCNc1ccc(-c2nc(COc3ccccc3)no2)cn1` has a cytotoxicity at 10 µM of 10.2%. `Cc1nc(-c2cn(CCN)nn2)n(-c2ccc3c(c2)CCC3)n1` gave a cytotoxicity at 10 µM of 2.86%. For `CSCCC1c2nc[nH]c2CCN1Cc1cncn1C` (configuration not stated), the cytotoxicity at 10 µM was 13.3%. For `CC[C@@]1(O)CCN(Cc2cc(C3CCCCC3)no2)C[C@H]1O`, the cytotoxicity at 10 µM was -4.18%. For `CC1CCCN(c2ccc(C(N)=O)cc2NC(=O)CC2=CCNCC2)C1` (configuration not stated), the cytotoxicity at 10 µM was -46.3%. Compound `CCn1c(CC2CCN(C(=O)C3CCOC3)CC2)nn(C)c1=O` (configuration not stated) has a cytotoxicity at 10 µM of -18%. With `CCN1CCN(Cc2nc(CCc3ccccc3)n[nH]2)CC1` the cytotoxicity at 10 µM was -10.7%. `Cc1noc(-c2ccnc(Oc3ccccc3CN3CCCCC3)c2)n1` showed a cytotoxicity at 10 µM of -1.76%. With `CC(CN1CCC(c2ccccc2)CC1)n1cnc2ccccc21` (configuration not stated) the cytotoxicity at 10 µM was 15.5%. Compound `CCc1[nH]c2c(CNc3cnccn3)cc(F)cc2c1C` has a cytotoxicity at 10 µM of -2.61%. With `O=c1c2ccc(C(F)(F)F)cc2ncn1CCCN1CCCCC1CO` (configuration not stated) the cytotoxicity at 10 µM was -5.98%. `Cc1nonc1C1CCCN1Cc1ccc(C(=O)Nc2nccs2)cc1` (configuration not stated) gave a cytotoxicity at 10 µM of 76.7%. For `Cc1ccc(CN2CCN(c3cncc(N(C)C)n3)CC2=O)cc1C`, the cytotoxicity at 10 µM was -2.53%. `CN1CCCC2(CC1)CCN(C(=O)CCc1ccccc1O)CC2` gave a cytotoxicity at 10 µM of -32.1%. With `COCCCN1CCC(C(=O)c2cc(F)ccc2F)CC1` the cytotoxicity at 10 µM was -10.9%. Work on `O=C(N1CCCCC1)N1CCN(CC(O)c2ccccc2)CC1` (configuration not stated) yielded a cytotoxicity at 10 µM of -7.45%. In the case of `Cc1ccoc1C(=O)NC1CCN(Cc2cccc3ccccc23)CC1`, the cytotoxicity at 10 µM is reported as 0.561%. In the case of `CCn1cnnc1CNC(=O)c1cc(Cl)ccc1F`, the cytotoxicity at 10 µM is reported as -7.75%. For `Cc1ccc(NC2CCN(C(=O)COCC3CC3)CC2)nn1`, the cytotoxicity at 10 µM was 0.132%. Compound `Cc1nc(C)n(CC2CCCN(Cc3noc(C)n3)C2)n1` (configuration not stated) has a cytotoxicity at 10 µM of -1.87%. Work on `Cc1nc(C)n(C2CCCN(C(=O)c3cccc4cn[nH]c34)C2)n1` (configuration not stated) yielded a cytotoxicity at 10 µM of -8.86%. With `CCc1ncncc1C(=O)N1CCCN(Cc2ccc(C)cc2)CC1` the cytotoxicity at 10 µM was -0.611%. With `O=C(c1cc(C2CC2)on1)N1CCCC(n2cncn2)C1` (configuration not stated) the cytotoxicity at 10 µM was -14%. Compound `NC(=O)C1CCCN(C(=O)c2cnc3c(cnn3C3CCCC3)c2)C1` (configuration not stated) has a cytotoxicity at 10 µM of -5.54%. With `NC(=O)CC1CCN(C(=O)NCc2ccccc2-n2cccn2)CC1` the cytotoxicity at 10 µM was 2.19%. `COC(=O)c1cccn1C1CCN(Cc2ccccc2)CC1` gave a cytotoxicity at 10 µM of -12%. Work on `Clc1ccc(C2(CNC3=NCCN3)CC2)cc1` yielded a cytotoxicity at 10 µM of 7.38%. In the case of `CC(=O)N1[C@H](Cn2cncn2)C[C@@H]2CN(Cc3ccncc3)CC[C@@H]21`, the cytotoxicity at 10 µM is reported as 2.24%. In the case of `CCS(=O)(=O)N1CCCC2(COCCN(c3ccccn3)C2)C1` (configuration not stated), the cytotoxicity at 10 µM is reported as -1.02%. Compound `COc1ncccc1CN1C[C@H]2CCN(c3ncccn3)C[C@H]2C1` has a cytotoxicity at 10 µM of 2.66%. Compound `COc1ncccc1CN1CCC2(CC1)CC(OCC1CC1)CO2` (configuration not stated) has a cytotoxicity at 10 µM of 4.33%. `O=C(C1CC=CC1)N1C[C@H]2CN(Cc3ccncc3)C(=O)[C@H]2C1` gave a cytotoxicity at 10 µM of -86.6%. Work on `c1ccc(CN2Cc3nccn3CC(Cn3cccn3)C2)nc1` (configuration not stated) yielded a cytotoxicity at 10 µM of -105%. Compound `Fc1ccc(CN2CC[C@H]3O[C@@H](COCC4CCOCC4)CC[C@H]32)cc1` has a cytotoxicity at 10 µM of 7.64%.
